In paper PMC6531791 (Molecular Metabolism, 2019):

Experiments:
Assay type in all cases: in vivo, mouse
SN DA neurons (TH+) = test: In situ detection of ROS with dihydroethidium; conditions: following MPTP exposure, with or without Dln101 pre-treatment; n = 4–6 per group
Summary of the method: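 Dihydroethidium, 200 μl of a 1 mg/ml stock in 1% DMSO, was injected into the tail vein. Mice were perfused 3 h later. Midbrain sections were co-immunostained for TH. DHE fluorescence intensity was quantified in TH+ cells, n = 4–6 per group.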

[1] = test system: SN DA neuron mitochondria; test: Electron microscopy analysis of mitochondrial morphology in SN DA neurons; conditions: for Mitochondrial average area in SN DA cells / Mitochondrial cytoplasmic coverage: WT mice; for Mitochondrial average area in SN DA cells: vehicle = 0.143 ± 0.004, n = 102–473 per group; for Mitochondrial cytoplasmic coverage: vehicle = 9.94% ± 1.1; for average mitochondrial area in SN DA cells / mitochondrial coverage of cytoplasmic area / mitochondrial units per cell: iCre-DAT MFN2KO animals; for average mitochondrial area in SN DA cells: untreated KO = 0.163 ± 0.005; for mitochondrial coverage of cytoplasmic area: untreated KO = 9.35% ± 0.56; for mitochondrial units per cell: untreated KO = 80 ± 12
Summary of the method: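 Mice got test peptide (15 nmoles) or saline s.c. daily for 10 days, 15 min before dark onset. […] Perfusion: ice-cold saline, then 4% PFA/15% picric acid/0.1% glutaraldehyde in 0.1M PB. Sections were freeze-thawed and immunolabelled. Mitochondria required visible cristae and a double membrane. Coverage = summed mitochondrial area / (cell − nucleus area), %.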

[2] = Accelerating rotarod test, MPTP model; conditions: WT mice; MPTP after saline, ghrelin or Dln101 pre-treatment; vehicle = 88.9 ± 6.4; mean ± SEM, n = 5–11 per group
microglia in SN = test: Microglia immunostaining with IBA-1 antibody in SN; conditions: after MPTP exposure, with or without Dln101 pre-treatment
Summary of the method: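 Sections were blocked in 5% normal goat serum, 1% BSA, 0.1% glycine and 0.1% L-lysine. Rabbit polyclonal anti-IBA-1 (1:3000) was applied overnight at 4 °C, then a biotinylated secondary with ABC/DAB or avidin-Alexa 488. TH was co-stained.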

[3] = 1 day after MPTP (15 mg/kg), alone or after Dln101 pre-treatment

Structure (SMILES): CN1CC=C(c2ccccc2)CC1 [MPTP, 1-methyl-4-phenyl-1,2,5,6 tetrahydropyridine]
- increase in ROS production in SN DA neurons (DHE fluorescence) (SN DA neurons (TH+)): 7.46 fold
- Mitochondrial average area in SN DA cells ([1]; 4 h after MPTP (15 mg/kg)): 0.112 ± 0.006 μm^2
- Mitochondrial cytoplasmic coverage ([1]; 4 h after MPTP (15 mg/kg)): 8.66% ± 0.68
- Mitochondrial average area in SN DA cells [1, 3]: 0.176 ± 0.006 μm^2
- Mitochondrial cytoplasmic coverage [1, 3]: 6.144% ± 0.51
- average mitochondrial area in SN DA cells ([1]; 4h after MPTP, n = 421–1456): 0.179 ± 0.004
- mitochondrial coverage of cytoplasmic area ([1]; 4h after MPTP): 10.22 ± 0.69%
- mitochondrial units per cell ([1]; 4h after MPTP): 52 ± 6
- average mitochondrial area in SN DA cells ([1]; 3days after MPTP): 0.287 ± 0.006
- mitochondrial coverage of cytoplasmic area ([1]; 3days after MPTP): 23.32 ± 4.21%
- mitochondrial units per cell ([1]; 3days after MPTP): 29 ± 3
- Latency to fall from the rotarod [2]: 51.0 ± 5.0 s
- microglial morphology / activation in SN (IBA1 immunostaining) (microglia in SN): microglial activation
